Experimental data: ChEMBL document CHEMBL3616379, “From carbohydrates to drug-like fragments: Rational development of novel α-amylase inhibitors” (Bioorg Med Chem, 2015)
Blank lines part the entries; values can stand above or below the molecule they belong to. Active and inactive are the calls of the source. No cut-off for these calls is given here.

Experiments:
[1] = biological target: T1, Alpha-amylase 1A (Homo sapiens, UniProt P0DUB6); experiment: Inhibition of human salivary alpha-amylase using GalG2CNP as substrate by UV-Vis spectrophotometric analysis; conditions: read-out: IC50
T1 sequence (P0DUB6 whole entry): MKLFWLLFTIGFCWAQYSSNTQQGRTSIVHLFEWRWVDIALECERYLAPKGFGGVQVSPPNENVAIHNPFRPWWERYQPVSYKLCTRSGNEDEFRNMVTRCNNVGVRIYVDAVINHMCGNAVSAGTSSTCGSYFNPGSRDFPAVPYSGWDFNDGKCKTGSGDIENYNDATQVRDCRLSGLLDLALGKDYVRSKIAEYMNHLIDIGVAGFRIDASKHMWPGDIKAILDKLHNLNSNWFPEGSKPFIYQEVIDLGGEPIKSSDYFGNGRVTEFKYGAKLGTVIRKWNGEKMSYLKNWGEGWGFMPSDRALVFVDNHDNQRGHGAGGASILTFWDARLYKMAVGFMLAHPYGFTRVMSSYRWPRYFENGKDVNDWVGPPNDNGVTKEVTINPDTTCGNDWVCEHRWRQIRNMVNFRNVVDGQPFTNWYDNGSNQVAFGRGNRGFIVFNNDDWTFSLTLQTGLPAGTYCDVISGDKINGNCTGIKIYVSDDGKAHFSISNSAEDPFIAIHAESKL

[2] = biological target: T2, Alpha-amylase 1A (Homo sapiens) (UniProt P0DUB6); experiment: Competitive inhibition of human salivary alpha-amylase using GalG2CNP as substrate by Lineweaver-Burk plot analysis
T2 sequence (whole entry): T1 sequence (P0DUB6 whole entry)
Outline: (§1)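 Inhibition mode assigned from Lineweaver-Burk plots. Human salivary α-amylase (2 nM) started reactions containing GalG2CNP (0.75–4 mM) and inhibitor in DMSO, in 50 mM MES pH 6.0 with 5 mM Ca(OAc)2, 51.5 mM NaCl, 152 mM NaN3 at 37°C. Rates from continuous 400 nm absorbance of released CNP.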

[3] = biological target: T2, Alpha-amylase 1A (Homo sapiens); experiment: Potency index, ratio of BAS 04880564 IC50 to compound IC50 for human salivary alpha-amylase
[4] = system: Escherichia coli; experiment: Inhibition of Escherichia coli MurC ligase assessed as residual activity at 100 uM after 15 mins by Malachite green assay
[5] = biological target: T3, Pancreatic alpha-amylase (Homo sapiens, UniProt P04746); experiment: Inhibition of human pancreatic alpha-amylase
T3 sequence (P04746 whole entry): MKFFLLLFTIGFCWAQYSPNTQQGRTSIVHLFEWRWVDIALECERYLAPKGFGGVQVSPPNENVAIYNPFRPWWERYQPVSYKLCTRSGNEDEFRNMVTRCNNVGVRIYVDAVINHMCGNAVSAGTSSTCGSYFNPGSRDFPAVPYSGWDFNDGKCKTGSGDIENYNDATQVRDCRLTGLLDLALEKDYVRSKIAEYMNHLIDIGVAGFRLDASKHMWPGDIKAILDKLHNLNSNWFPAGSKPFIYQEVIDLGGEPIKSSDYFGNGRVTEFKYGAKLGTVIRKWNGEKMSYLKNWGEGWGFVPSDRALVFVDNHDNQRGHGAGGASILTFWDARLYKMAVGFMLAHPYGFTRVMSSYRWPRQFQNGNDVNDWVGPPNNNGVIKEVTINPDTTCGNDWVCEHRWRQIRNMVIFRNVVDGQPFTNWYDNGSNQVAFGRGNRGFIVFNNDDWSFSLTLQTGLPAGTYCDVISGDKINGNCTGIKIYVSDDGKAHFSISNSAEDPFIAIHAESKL

[6] = biological target: T3, Pancreatic alpha-amylase; experiment: Inhibition of human pancreatic alpha-amylase expressed in Pichia pastoris using amylase as substrate preincubated with substrate for 10 mins followed by protein addition measured every 5 mins
[7] = biological target: T3, Pancreatic alpha-amylase; experiment: Competitive inhibition of human pancreatic alpha-amylase by double reciprocal plot analysis
[8] = biological target: T2, Alpha-amylase 1A (Homo sapiens); experiment: Mixed type inhibition of human salivary alpha-amylase using GalG2CNP as substrate by Lineweaver-Burk plot analysis; outline: as §1
[9] = biological target: T4, Pancreatic alpha-amylase (Homo sapiens) (UniProt P04746); experiment: Inhibition of human pancreatic alpha-amylase using CNPG3 as substrate by spectrophotometric analysis in presence of 40 mM G3F as donor compound and 25 mM 5FIdoF as acceptor compound relative to control
T4 sequence (whole entry): T3 sequence (P04746 whole entry)

[10] = biological target: T1, Alpha-amylase 1A; experiment: Inhibition of human salivary alpha-amylase using rice starch as substrate after 12 mins by microplate reader analysis
[11] = Inhibition of malt alpha-amylase; conditions: concentration not given here
[12] = biological target: T3, Pancreatic alpha-amylase; experiment: Inhibition of human pancreatic alpha-amylase assessed as hydrolysis of G3F by Dixon plot analysis
[13] = Inhibition of Escherichia coli MurC ligase after 15 mins by Malachite green assay
[14] = biological target: T1, Alpha-amylase 1A; experiment: Inhibition of human salivary alpha-amylase using GalG2CNP as substrate
[15] = biological target: T4, Pancreatic alpha-amylase (Homo sapiens); experiment: Inhibition of human pancreatic alpha-amylase using CNPG3 as substrate at 50 mM by spectrophotometric analysis in presence of 20 mM MeG2F as donor compound and 50 mM 5FIdoF as acceptor compound relative to control
[16] = biological target: T1, Alpha-amylase 1A; experiment: Inhibition of human salivary alpha-amylase using GalG2CNP as substrate assessed as CNP liberation by spectrophotometric analysis
Outline: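 Chromogenic kinetic assay with 2 nM HSA and 0.75-4 mM GalG2CNP in 50 mM MES pH 6.0 with 5 mM Ca(OAc)2, 51.5 mM NaCl, 152 mM NaN3, 37°C. Substrate and inhibitor (DMSO dilutions) were premixed and the reaction started by adding enzyme. CNP release was followed continuously at 400 nm. IC50 was taken from a four-parameter logistic fit of fractional activity versus inhibitor level, three repeats.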

[17] = biological target: T1, Alpha-amylase 1A; experiment: Non-competitive inhibition of human salivary alpha-amylase using GalG2CNP as substrate assessed as CNP liberation by Lineweaver-Burk plot analysis
Outline: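 Same HSA/GalG2CNP system: 2 nM enzyme, 0.75-4 mM substrate, 50 mM MES pH 6.0 with Ca(OAc)2, NaCl, NaN3, 37°C, CNP followed continuously at 400 nm, inhibitor added from DMSO. Inhibition type was assigned from Lineweaver-Burk plots.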

[18] = biological target: T2, Alpha-amylase 1A (Homo sapiens); experiment: Inhibition of human salivary alpha-amylase using GalG2CNP as substrate at 200 uM by UV-Vis spectrophotometric analysis
Outline: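 Single-concentration test at 200 μM inhibitor against human salivary α-amylase (2 nM) with GalG2CNP substrate, 50 mM MES pH 6.0 containing 5 mM Ca(OAc)2, 51.5 mM NaCl, 152 mM NaN3, 37°C. Chloronitrophenol liberation monitored continuously at 400 nm by UV-Vis spectrophotometry.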

[19] = biological target: T3, Pancreatic alpha-amylase; experiment: Inhibition of human pancreatic alpha-amylase expressed in Pichia pastoris using amylase as substrate preincubated with substrate for 10 mins followed by protein addition measured every 5 mins by Dixon plot analysis

SMILES: C[C@H]1O[C@H](O[C@H]2[C@H](O)[C@@H](O)[C@@H](O)O[C@@H]2CO)[C@H](O)[C@@H](O)[C@@H]1N[C@H]1C=C(CO)[C@@H](O)[C@H](O)[C@H]1O
Ki [5]: 0.075 µM

SMILES: C[C@H]1O[C@H](O[C@H]2[C@H](O)[C@@H](O)[C@@H](O)O[C@@H]2CO)[C@H](O)[C@@H](O)[C@@H]1NC1=C[C@H](CO)[C@@H](O[C@H]2O[C@H](CO)[C@@H](O[C@H]3O[C@H](CO)[C@@H](O)[C@H](O)[C@H]3O)[C@H](O)[C@H]2O)[C@H](O)[C@H]1O
IC50 [6]: 2.59 µM

SMILES: C[C@@H]1O[C@@H](O[C@@H]2CO[C@@H](Oc3c(O)cc(C4=C(O[C@@H]5O[C@@H](C)[C@H](O)[C@@H](O)[C@H]5O[C@@H]5O[C@H](COC(=O)/C=C/c6ccc(O)c(O)c6)[C@@H](O)[C@H](O)[C@H]5O[C@@H]5O[C@H](CO)[C@@H](O)[C@H](O)[C@H]5O)C(=O)c5c(O)cc(O)cc5C4)cc3O)[C@H](O)[C@H]2O)[C@H](O)[C@H](O)[C@H]1O
Ki [7]: 0.008 µM

SMILES: OCC1OC(OC2C(O)C(O)C(F)OC2(F)CO)C(O)C(O)C1O (centres undefined)
inhibition [9]: 90%

SMILES: O=C(O[C@@H]1Cc2c(O)cc(O)cc2O[C@@H]1c1cc(O)c(O)c(O)c1)c1cc(O)c(O)c(O)c1 [EPIGALOCATECHIN GALLATE]
IC50 [10]: 1400 µM

SMILES: COC1=C(O)C(=O)OC1C1COC(C)(C)O1 (centres undefined)
inhibition [11]: 0%

SMILES: C[C@H]1O[C@H](O[C@H]2[C@H](O)[C@@H](O)[C@@H](OC[C@H]3O[C@@H](O)[C@H](O)[C@@H](O)[C@@H]3O)O[C@@H]2CO)[C@H](O)[C@@H](O)[C@@H]1N[C@H]1C=C(CO)[C@@H](O)[C@H](O)[C@H]1O
Ki [5]: 0.012 µM

SMILES: OC[C@H]1N/C(=N/O)[C@H](O)[C@@H](O)[C@@H]1O[C@H]1O[C@H](CO)[C@@H](O[C@H]2O[C@H](CO)[C@@H](O)[C@H](O)[C@H]2O)[C@H](O)[C@H]1O
Ki [12]: 1800 µM

SMILES: COc1cc(/C=C/C(=O)OC[C@H]2O[C@@H](O[C@H]3[C@H](OC4=C(c5cc(O)c(O[C@@H]6OC[C@@H](O[C@@H]7O[C@@H](C)[C@H](O)[C@@H](O)[C@H]7O)[C@H](O)[C@H]6O)c(O)c5)Cc5cc(O)cc(O)c5C4=O)O[C@@H](C)[C@H](O)[C@H]3O)[C@H](O[C@@H]3O[C@H](CO)[C@@H](O)[C@H](O)[C@H]3O)[C@@H](O)[C@@H]2O)ccc1O
Ki [7]: 6.1 µM

SMILES: CO[C@H]1[C@H](O)[C@@H](O)[C@@H](O[C@H]2[C@H](O)[C@@H](O)[C@@H](O[C@H]3[C@H](O)[C@@H](O)/C(=N\O)N[C@@H]3CO)O[C@@H]2CO)O[C@@H]1CO
Ki [12]: 25 µM

SMILES: OC[C@H]1N/C(=N/O)[C@H](O)[C@@H](O)[C@@H]1O
Ki [12]: 18000 µM

SMILES: CC1OC(OC2C(CO)OC(OCC3OC(O)C(O)C(O)C3O)C(O)C2O)C(O)C(O)C1NC1C=C(CO)C(OC2OC(CO)C(OC3OC(CO)C(O)C(O)C3O)C(O)C2O)C(O)C1O (centres undefined)
Ki [5]: 0.012 µM

SMILES: CC1OC(OC2C(CO)OC(O)C(O)C2O)C(O)C(O)C1NC1C=C(CO)C(OC2OC(CO)C(OC3OC(C)C(NC4C=C(CO)C(O)C(O)C4O)C(O)C3O)C(O)C2O)C(O)C1O (centres undefined)
Ki [14]: 0.7 µM

SMILES: OCC1OC(OC2C(CO)OC(OC3C(O)C(O)C(F)OC3(F)CO)C(O)C2O)C(O)C(O)C1O (centres undefined)
inhibition [15]: 95%

SMILES: O=C(OC[C@H]1O[C@@H](OC(=O)c2cc(O)c(O)c(O)c2)[C@H](OC(=O)c2cc(O)c(O)c(O)c2)[C@@H](OC(=O)c2cc(O)c(O)c(O)c2)[C@@H]1OC(=O)c1cc(O)c(O)c(O)c1)c1cc(O)c(O)c(O)c1 [PENTAGALLOYL GLUCOSE]
IC50 [16]: 2.35 µM
Ki [17]: 2.6 µM

SMILES: C[C@H]1O[C@H](O[C@H]2[C@H](O)[C@@H](O)[C@@H](OC[C@H]3OC4(NC(=S)NC4=O)[C@H](O)[C@@H](O)[C@@H]3O)O[C@@H]2CO)[C@H](O)[C@@H](O)[C@@H]1N[C@H]1C=C(CO)[C@@H](O)[C@H](O)[C@H]1O (some centres undefined)
Ki [17]: 0.19 µM

SMILES: C[C@H]1O[C@H](O[C@H]2[C@H](O)[C@@H](O)[C@@H](O[C@H]3[C@H](O)[C@@H](O)[C@@H](O[C@H]4[C@H](O)[C@@H](O)[C@@H](O[C@H]5[C@H](O)[C@@H](O)[C@@H](O)O[C@@H]5CO)O[C@@H]4CO)O[C@@H]3CO)O[C@@H]2CO)[C@H](O)[C@@H](O)[C@@H]1N[C@H]1C=C(CO)[C@@H](O[C@H]2O[C@H](CO)[C@@H](O[C@H]3O[C@H](C)[C@@H](N[C@H]4C=C(CO)[C@@H](O)[C@H](O)[C@H]4O)[C@H](O)[C@H]3O)[C@H](O)[C@H]2O)[C@H](O)[C@H]1O
Ki [19]: 0.0147 µM

Now from value to molecule:

IC50 [1]: 100 µM
Inhibition mode [2]: Active
Ratio IC50 [3]: 1.38
Activity [4]: 90%
SMILES: CN(C)c1ccc(Nc2nc(-c3ccc(O)cc3O)cs2)cc1

IC50 [1]: 100 µM
Ratio IC50 [3]: 1.38
inhibition [8]: Active
Activity [4]: 83%
SMILES: CC(=O)c1cccc(Nc2nc(-c3ccc(O)cc3O)cs2)c1

IC50 [1]: 423 µM
IC50 [13]: 347 µM
SMILES: O=C(O)c1cc(Nc2nc(-c3ccc(O)cc3O)cs2)ccc1O

Ki [7]: 3.6 µM
SMILES: C[C@@H]1O[C@@H](O[C@@H]2CO[C@@H](Oc3c(O)cc(C4=C(O[C@@H]5O[C@@H](C)[C@H](O)[C@@H](O)[C@H]5O[C@@H]5O[C@H](COC(=O)/C=C/c6ccc(O)cc6)[C@@H](O)[C@H](O)[C@H]5O[C@@H]5O[C@H](CO)[C@@H](O)[C@H](O)[C@H]5O)C(=O)c5c(O)cc(O)cc5C4)cc3O)[C@H](O)[C@H]2O)[C@H](O)[C@H](O)[C@H]1O

inhibition [11]: 99%
SMILES: CC(=O)OCC(OC(C)=O)C1OC(O)=C(O)C1=O (centres undefined)

IC50 [1]: 165 µM
Ratio IC50 [3]: 0.83
IC50 [13]: 531 µM
SMILES: NS(=O)(=O)c1ccc(Nc2nc(-c3ccc(O)cc3O)cs2)cc1

inhibition [18]: inactive
SMILES: CC1=NN(c2ccccc2)C(=O)/C1=C(/NNC(=O)c1ccccc1O)c1ccccc1
